Published values from different studies.
Lines come from different studies, so protocols differ.
Cathepsin F: Cathepsin F (Homo sapiens, UniProt Q9UBX1)
ABHD6: Monoacylglycerol lipase ABHD6 (ABHD6, Homo sapiens, UniProt Q9BV23)
GRK2: Beta-adrenergic receptor kinase 1 (GRK2, Homo sapiens, UniProt P25098)
HTR5A: 5-hydroxytryptamine receptor 5A (HTR5A, Homo sapiens, UniProt P47898)

| Structure (SMILES) | target | observed | mode | method | tested at | notes | inhibition |
| --- | --- | --- | --- | --- | --- | --- | --- |
| N=C(N)c1ccc2cc(OC(=O)c3ccc(N=C(N)N)cc3)ccc2c1 | Cathepsin F | enzyme activity | inhibitor |  | 10 µM |  | 0% |
| CN(C(=O)Oc1nsnc1N1CCCCC1)c1ccc(C#N)cc1 | ABHD6 | enzyme activity | inhibitor | fluorescence | 1 µM | lysate | 15% |
| CN(CCN1CCC(OC(=O)Nc2ccccc2-c2ccccc2)CC1)C(=O)c1ccc(CN2CCC(C(N)=O)CC2)cc1 | D(4) dopamine receptor (DRD4, Homo sapiens, UniProt P21917) | ligand displacement |  | radioligand | 1 µM |  | -4% |
| COCc1c(-c2cc3cc(C)cc(OC)c3s2)c2c(N)ncnn2c1CN1CCNC(=O)C1 | Mitogen-activated protein kinase kinase kinase 19 (MAP3K19, Homo sapiens, UniProt Q56UN5) | cell-free assay |  | competition with immobilised ligand | 1 µM |  | 89% |
| Cn1cc(-c2cc(F)cc(N3CCn4c(cc5c4CCCC5)C3=O)c2CO)cc(Nc2ccc(N3CCN(C4COC4)CC3)cn2)c1=O | GRK2 | enzyme activity | inhibitor |  | 0.1 µM |  | -1% |
| c1ccc(C(NCCNC(c2ccccc2)c2ccccc2)c2ccccc2)cc1 | D(4) dopamine receptor (DRD4, Homo sapiens, UniProt P21917, del265-296) | cell-free assay |  |  | 10 µM |  | 10% |
| Cc1ccccc1N(C)C(=O)Oc1nsnc1N1CCCCC1 | ABHD6 | enzyme activity | inhibitor | fluorescence | 1 µM | lysate | 17% |
| Cn1cc(-c2cccc(N3CCc4c(sc5c4CC(C)(C)C5)C3=O)c2CO)cc(Nc2ccncn2)c1=O | GRK2 | enzyme activity | inhibitor |  | 1 µM |  | 14% |
| CN(C)C(=O)COC(=O)Cc1ccc(OC(=O)c2ccc(NC(=N)N)cc2)cc1 | Cathepsin F | enzyme activity | inhibitor |  | 10 µM |  | 0% |
| CCN(CC)CCCC[C@H](NC(=O)[C@H](CC(C)C)NC(=O)[C@H](C)NC(=O)[C@H](Cc1ccccc1)NC(=O)c1ccc(C(C)(C)C)cc1)C(=O)N[C@@H](CO)C(=O)OC | HTR5A | ligand displacement |  | radioligand | 10 µM |  | 7% |
| O=C1N=C(N2CCCCN2)S/C1=C\c1ccc(F)cc1O | HTR5A | ligand displacement |  | radioligand | 10 µM |  | < 10% |
| COc1cc2c3c(c1OC)-c1cc4c(cc1CC3N(C)CC2)OCO4 (racemic) | HTR5A | ligand displacement |  | radioligand | 10 µM |  | 92.8% |
| CCOC(=O)c1ccc(OC(=O)CCCCCNC(=N)N)cc1 | Cathepsin F | enzyme activity | inhibitor |  | 10 µM |  | 2% |
| C#Cc1n[nH]c2c(-c3cn([C@@H](C)c4ccccn4)c(=O)[nH]c3=O)cc(F)cc12 | RAC-beta serine/threonine-protein kinase (AKT2, Homo sapiens, UniProt P31751) | enzyme activity | inhibitor |  | 0.1 µM |  | 3.8% |
